We go through twelve molecules from ChEMBL document CHEMBL1275287, “Synthesis and molluscicidal evaluation of some new pyrazole, isoxazole, pyridine, pyrimidine, 1,4-thiazine and 1,3,4-thiadiazine derivatives incorporating benzofuran moiety” (Eur J Med Chem, 2010).

Common to all, as to type: functional, organism-based
For assay [1], the system named is Biomphalaria alexandrina. Kind of assay: Molluscicidal activity against Biomphalaria alexandrina at 1 ppm after 24 hrs. Put shortly: (§1)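 Field-collected snails (about 7 mm shell diameter) held in the lab 10 days before testing and fed lettuce daily. Compound dissolved with two drops Tween 20 plus 2 mL DMSO, then suspended in untreated raw Nile/canal water in aerated glass jars. Three concentrations between 1 and 10 ppm; ten snails per jar, 24 h at 25 °C. Triplicate runs; mean killed snails recorded. Controls received water with Tween 20/DMSO only.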

Assay [2] has as its system Biomphalaria alexandrina. Kind of assay: Molluscicidal activity against Biomphalaria alexandrina at 10 ppm after 24 hrs. In a few lines:
as §1

In assay [3] the test system is Biomphalaria alexandrina. Kind of assay: Molluscicidal activity against Biomphalaria alexandrina at 5 ppm after 24 hrs. In a few lines: as §1

Calls of active or inactive are those of the source. The rule behind the calls is not given here.

Take `O=C(c1cc2ccccc2o1)C(Br)C(Br)c1cn(-c2ccccc2)nc1-c1cc2ccccc2o1` (stereo unspecified): the outcome with Biomphalaria alexandrina [1], in the assay with Biomphalaria alexandrina [2] and in the assay with Biomphalaria alexandrina [3] was inactive.

In the case of `Cc1cn2c(nc1=O)S/C(=C\c1cn(-c3ccccc3)nc1-c1cc3ccccc3o1)C(c1cc3ccccc3o1)=N2`, the result with Biomphalaria alexandrina [1], in the assay with Biomphalaria alexandrina [2] and in the assay on Biomphalaria alexandrina [3] was inactive.

On to `N#Cc1c(-c2cn(-c3ccccc3)nc2-c2cc3ccccc3o2)cc(-c2cc3ccccc3o2)nc1N`, for which, in the assay with Biomphalaria alexandrina [1], the outcome was inactive. Moreover, the result with Biomphalaria alexandrina [2] and in the assay on Biomphalaria alexandrina [3] was Active.

As for `O=C(/C=C/c1cn(-c2ccccc2)nc1-c1cc2ccccc2o1)c1cc2ccccc2o1`, in the assay on Biomphalaria alexandrina [1], the outcome was inactive. In addition, the result with Biomphalaria alexandrina [2] and in the assay with Biomphalaria alexandrina [3] was Active.

For the molecule `O=C(/C(Br)=C/c1cn(-c2ccccc2)nc1-c1cc2ccccc2o1)c1cc2ccccc2o1`, the outcome in the assay with Biomphalaria alexandrina [1], with Biomphalaria alexandrina [2] and in the assay on Biomphalaria alexandrina [3] was inactive.

Turning to `C(=C1/Sc2ccccc2N=C1c1cc2ccccc2o1)/c1cn(-c2ccccc2)nc1-c1cc2ccccc2o1`, the outcome in the assay with Biomphalaria alexandrina [1], in the assay on Biomphalaria alexandrina [2] and in the assay with Biomphalaria alexandrina [3] was inactive.

As to `NC(=S)N1N=C(c2cc3ccccc3o2)CC1c1cn(-c2ccccc2)nc1-c1cc2ccccc2o1` (stereo unspecified), the outcome in the assay with Biomphalaria alexandrina [1], in the assay with Biomphalaria alexandrina [2] and in the assay on Biomphalaria alexandrina [3] was inactive.

Take `c1ccc(-n2cc(C3CC(c4cc5ccccc5o4)=NO3)c(-c3cc4ccccc4o3)n2)cc1` (stereo unspecified): the outcome with Biomphalaria alexandrina [1], with Biomphalaria alexandrina [2] and in the assay with Biomphalaria alexandrina [3] was inactive.

`C(=C1/Sc2nncn2N=C1c1cc2ccccc2o1)/c1cn(-c2ccccc2)nc1-c1cc2ccccc2o1`: the result with Biomphalaria alexandrina [1] was inactive. Moreover, the outcome with Biomphalaria alexandrina [2] and in the assay with Biomphalaria alexandrina [3] was Active.

For the molecule `S=C1N=C(c2cn(-c3ccccc3)nc2-c2cc3ccccc3o2)CC(c2cc3ccccc3o2)N1` (stereo unspecified), the result in the assay with Biomphalaria alexandrina [1], in the assay with Biomphalaria alexandrina [2] and in the assay with Biomphalaria alexandrina [3] was inactive.

For `c1ccc(-n2cc(C3CC(c4cc5ccccc5o4)=NN3)c(-c3cc4ccccc4o3)n2)cc1` (stereo unspecified), the outcome in the assay on Biomphalaria alexandrina [1] was inactive. Further, the outcome with Biomphalaria alexandrina [2] and in the assay on Biomphalaria alexandrina [3] was Active.

For `O=C(Nc1ccc([N+](=O)[O-])cc1Cl)c1cc(Cl)ccc1O`, the result in the assay on Biomphalaria alexandrina [1], with Biomphalaria alexandrina [2] and in the assay with Biomphalaria alexandrina [3] was Active.
